Source: ChEMBL document CHEMBL1147099, “In vitro and in vivo antibacterial activities of heteroaryl isothiazolones against resistant gram-positive pathogens” (Antimicrob Agents Chemother, 2007)
≈ marks a conversion by molar mass, not a printed value.

Assays:
[1] = Tmax in mouse at 50 mg/kg, sc; format: ADME, organism-based; parameters: dose 50 mg/kg, route subcutaneous; conditions: in vivo
Outline: (§1)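 Fasted mice given one subcutaneous dose (20 or 50 mg/kg); blood taken from groups of three at 0.08, 0.25, 0.5, 1, 2, 4, 8, 24 h. Plasma protein-precipitated with cold acetonitrile plus internal standard, LC-MS/MS (C8, positive ESI, SRM); calibration 5–15,000 ng/ml. Noncompartmental analysis of mean concentrations; AUC to last quantifiable point by linear trapezoidal rule.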

[2] = test system: Streptococcus pyogenes; experiment: Antibacterial activity against Streptococcus pyogenes; format: functional
Outline: (§2)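 Aerobic isolates run by CLSI broth microdilution in cation-adjusted Mueller-Hinton II broth (streptococci plus 2–5% lysed horse blood), about 5 × 10^5 CFU/ml final; 24 h at 35–37°C aerobically; MIC read as lowest concentration without visible growth.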

[3] = test system: Staphylococcus aureus; experiment: Antibacterial activity against methicillin-resistant Staphylococcus aureus after 24 hrs by broth microdilution method; format: functional
Outline: (§3)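 Broth microdilution per CLSI in cation-adjusted Mueller-Hinton II broth, final inoculum approximately 5 × 10^5 CFU/ml. Plates were incubated aerobically at 35 to 37°C for 24 h. MIC was the lowest concentration giving no visible growth. Reserpine, where used, was at a final concentration of 20 μg/ml.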

[4] = Plasma half life in mouse at 50 mg/kg, sc; format: ADME, organism-based; parameters: dose 50 mg/kg, route subcutaneous
[5] = AUC (0-24 hrs) in mouse at 20 mg/kg, sc; format: ADME, organism-based; parameters: time < 24 hr, dose 20 mg/kg, route subcutaneous; conditions: plasma; outline: as §1
[6] = Cmax in mouse at 50 mg/kg, sc; format: ADME, organism-based; parameters: dose 50 mg/kg, route subcutaneous; conditions: in vivo; outline: as §1
[7] = Cmax in mouse at 20 mg/kg, sc; format: ADME, organism-based; parameters: dose 20 mg/kg, route subcutaneous; conditions: in vivo; outline: as §1
[8] = AUC (0-24 hrs) in mouse at 50 mg/kg, sc; format: ADME, organism-based; parameters: time < 24 hr, dose 50 mg/kg, route subcutaneous; conditions: plasma; outline: as §1
[9] = test system: Enterococcus faecium; experiment: Antibacterial activity against Enterococcus faecium; format: functional; outline: as §2
[10] = Tmax in mouse at 20 mg/kg, sc; format: ADME, organism-based; parameters: dose 20 mg/kg, route subcutaneous; conditions: in vivo; outline: as §1
[11] = test system: Streptococcus pneumoniae; experiment: Antibacterial activity against Streptococcus pneumoniae by agar dilution method; format: functional
[12] = test system: Streptococcus viridans; experiment: Antibacterial activity against Streptococcus viridans after 24 hrs by broth microdilution method; format: functional
Outline: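 CLSI broth microdilution in cation-adjusted Mueller-Hinton II broth, final inoculum about 5 × 10^5 CFU/ml for most strains; streptococci supplemented with 2–5% lysed horse blood, H. influenzae in Haemophilus test medium. Aerobic incubation at 35–37°C for 24 h; MIC = lowest concentration with no visible growth.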

[13] = test system: Enterococcus faecalis; experiment: Antibacterial activity against Enterococcus faecalis; format: functional; outline: as §2
[14] = test system: Staphylococcus aureus; experiment: Antibacterial activity against methicillin-susceptible Staphylococcus aureus after 24 hrs by broth microdilution method; format: functional; outline: as §3
[15] = Plasma half life in mouse at 20 mg/kg, sc; format: ADME, organism-based; parameters: dose 20 mg/kg, route subcutaneous
[16] = test system: Staphylococcus aureus; experiment: microbe, parasite or virus in culture; conditions: Mu50
[17] = test system: Staphylococcus aureus; experiment: Antibacterial activity against ethidium bromide-resistant Staphylococcus aureus BSA643 after 24 hrs by broth microdilution method; format: functional; conditions: BSA643, 24 h; outline: as §3
[18] = test system: Staphylococcus aureus; experiment: Effect on cellular viability of methicillin-sensitive Staphylococcus aureus ATCC 29213 by measuring the time required for recovery at 10 times MIC after 1 hr; format: functional
Outline: (§4)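 S. aureus in log phase, approximately 2–4 × 10^7 CFU/ml in CAMHB, was exposed to 10× MIC for 1 h at 35 to 37°C with shaking, then diluted 1:1,000 into prewarmed CAMHB. Viable counts were taken hourly for 4 to 8 h. PAE = T − C, the time to a 1-log10 rise, treated versus untreated. Mean of two independent experiments.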

[19] = test system: Staphylococcus aureus; experiment: Antibacterial activity against ethidium bromide-resistant Staphylococcus aureus Mu50 after 24 hrs by broth microdilution method; format: functional; conditions: Mu50, 24 h; outline: as §3
[20] = test system: Staphylococcus aureus; experiment: Effect on cellular viability of methicillin-resistant Staphylococcus aureus Mu50 at 10 times MIC by measuring the time required for recovery at 10 times MIC after 1 hr; format: functional; outline: as §4
[21] = test system: Staphylococcus aureus; experiment: Antibacterial activity against […] Staphylococcus aureus ATCC 29213 after 24 hrs by broth microdilution method; format: functional; conditions: ATCC 29213, 24 h; outline: as §3
[22] = test system: Staphylococcus aureus; experiment: Antibacterial activity against ethidium bromide-resistant Staphylococcus aureus BSA678 after 24 hrs by broth microdilution method; format: functional; conditions: BSA678, 24 h; outline: as §3
[23] = test system: Staphylococcus aureus; experiment: Antibacterial activity in CD1 mouse inoculated with methicillin-resistant Staphylococcus aureus ATCC 33591 in thigh assessed as reduction of bacterial population at 10 mg/kg, sc after 4 hrs; format: functional; conditions: route subcutaneous
Outline: (§5)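 Female CD-1 mice (19 to 28 g) were made neutropenic with cyclophosphamide 150 mg/kg i.p. at 4 days and 1 day before infection. Each thigh was injected i.m. with 0.1 ml of S. aureus suspension. A single s.c. dose was given 2 h postinfection, in groups of three mice. Thighs were homogenized in PBS and plated on trypticase soy agar overnight at 37°C. CFU/thigh was compared with controls at the time of treatment.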

[24] = test system: Staphylococcus aureus; experiment: Antibacterial activity in CD1 mouse inoculated with methicillin-sensitive Staphylococcus aureus ATCC 13709 in thigh assessed as reduction of bacterial population at 10 mg/kg, sc after 24 hrs; format: functional; conditions: route subcutaneous; outline: as §5
[25] = test system: Staphylococcus aureus; experiment: Antibacterial activity in CD1 mouse inoculated with methicillin-resistant Staphylococcus aureus ATCC 33591 in thigh assessed as reduction of bacterial population at 10 mg/kg, sc after 24 hrs; format: functional; conditions: route subcutaneous; outline: as §5
[26] = test system: Staphylococcus aureus; experiment: Antibacterial activity in CD1 mouse inoculated with methicillin-resistant Staphylococcus aureus ATCC 33591 in thigh assessed as reduction of bacterial population at 10 mg/kg, sc after 6 hrs; format: functional; conditions: route subcutaneous; outline: as §5
[27] = test system: Staphylococcus aureus; experiment: Antibacterial activity in CD1 mouse inoculated with methicillin-resistant Staphylococcus aureus ATCC 33591 in thigh assessed as reduction of bacterial population at 10 mg/kg, sc after 8 hrs; format: functional; conditions: route subcutaneous; outline: as §5
[28] = test system: Staphylococcus aureus; experiment: Antibacterial activity in CD1 mouse inoculated with methicillin-sensitive Staphylococcus aureus ATCC 13709 in thigh assessed as reduction of CFU/thigh at 10 mg/kg, sc after 4 hrs; format: functional; conditions: route subcutaneous; outline: as §5

SMILES	MIC50 [3] [µg/mL]	MIC90 [3] [µg/mL]	MIC50 [9] [µg/mL]	MIC90 [9] [µg/mL]	MIC50 [11] [µg/mL]	MIC90 [11] [µg/mL]	MIC50 [12] [µg/mL]	MIC90 [12] [µg/mL]	MIC50 [13] [µg/mL]	MIC90 [13] [µg/mL]	MIC50 [14] [µg/mL]	MIC90 [14] [µg/mL]	further results
CC(=O)NCC1CN(c2ccc(N3CCOCC3)c(F)c2)C(=O)O1 (single isomer, unassigned) [LINEZOLID]	2 (≈ 5.93 µM)	2 (≈ 5.93 µM)	2 (≈ 5.93 µM)	2 (≈ 5.93 µM)	1 (≈ 2.96 µM)	1 (≈ 2.96 µM)	1 (≈ 2.96 µM)	1 (≈ 2.96 µM)	2 (≈ 5.93 µM)	> 16	2 (≈ 5.93 µM)	2 (≈ 5.93 µM)	Tmax [1]: 1 h; MIC50 [2]: 1 µg/mL (≈ 2.96 µM); MIC90 [2]: 1 µg/mL (≈ 2.96 µM); half-life [4]: 2.18 h; AUC(0-t) at 24 h [5]: 29100 ng·h/mL; Cmax [6]: 25500 ng/mL; Cmax [7]: 12200 ng/mL; AUC(0-t) at 24 h [8]: 112000 ng·h/mL; Tmax [10]: 0.5 h; half-life [15]: 1.17 h
COc1c(N2C[C@@H]3CCCN[C@@H]3C2)c(F)cc2c(=O)c(C(=O)O)cn(C3CC3)c12 [MOXIFLOXACIN]	–	–	–	–	–	–	–	–	–	–	–	–	MIC [16]: 64 µg/mL (≈ 159 µM); MIC [17]: 16 µg/mL (≈ 39.9 µM); Post anitbiotic effect [18]: 1.6 h; MIC [19]: 4 µg/mL (≈ 9.96 µM); Post anitbiotic effect [20]: 1.5 h; MIC [21]: 0.06 µg/mL (≈ 0.149 µM); MIC [22]: > 64 µg/mL
CN[C@H](CC(C)C)C(=O)N[C@H]1C(=O)N[C@@H](CC(N)=O)C(=O)N[C@H]2C(=O)N[C@H]3C(=O)N[C@H](C(=O)N[C@H](C(=O)O)c4cc(O)cc(O)c4-c4cc3ccc4O)[C@H](O)c3ccc(c(Cl)c3)Oc3cc2cc(c3O[C@@H]2O[C@H](CO)[C@@H](O)[C@H](O)[C@H]2O[C@H]2C[C@](C)(N)[C@H](O)[C@H](C)O2)Oc2ccc(cc2Cl)[C@H]1O [VANCOMYCIN]	1 (≈ 0.69 µM)	8 (≈ 5.52 µM)	> 32	> 32	0.5 (≈ 0.345 µM)	0.5 (≈ 0.345 µM)	0.5 (≈ 0.345 µM)	1 (≈ 0.69 µM)	2 (≈ 1.38 µM)	> 32	1 (≈ 0.69 µM)	2 (≈ 1.38 µM)	CFU/ml [23]: 0.32; CFU/ml [24]: 1.37; CFU/ml [25]: 0.31; CFU/ml [26]: 0.49; CFU/ml [27]: 0.58; CFU/ml [28]: 0.31
